Active and inactive are the calls of the source. The calls are words filed in the database; no cut-off is given here.
Tests used:
[1] = organism: Homo sapiens; assay: Selectivity for human GPR40 over adrenergic alpha1B receptor (unknown origin)
[2] = organism: Homo sapiens; assay: Selectivity for human GPR40 over adrenergic beta1 receptor (unknown origin)
[3] = organism: Homo sapiens; assay: Selectivity for human GPR40 over adrenergic alpha2A receptor (unknown origin)
[4] = biological target: Free fatty acid receptor 1 (Homo sapiens, UniProt O14842); assay: Agonist activity at human GPR40 expressed in CHO cells assessed as calcium flux by FLIPR assay; assay type: functional, cell-based
[5] = organism: Homo sapiens; assay: Selectivity for human GPR40 over adenosine A3 receptor (unknown origin)
[6] = system: Rattus norvegicus; assay: Increase in plasma insulin level in ZDF rat at 0.1 mg/kg, po dosed 30 mins before glucose challenge by OGTT method; assay type: functional, organism-based; set-up: dose 0.1 mg/kg
How it was run: (§1)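 Male Zucker diabetic fatty rats, 9 weeks old, n = 6 per group. Oral dose given 30 min before an oral glucose challenge of 2 g/kg. Plasma glucose and plasma insulin were followed over time after the challenge. Values are reported as mean ± standard error.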

[7] = organism: Homo sapiens; assay: Selectivity for human GPR40 over GABA transporter (unknown origin)
[8] = organism: Homo sapiens; assay: Selectivity for human GPR40 over NK1 receptor (unknown origin)
[9] = organism: Homo sapiens; assay: Selectivity for human GPR40 over muscarinic M3 receptor (unknown origin)
[10] = organism: Homo sapiens; assay: Selectivity for human GPR40 over NMDA receptor glycine binding site (unknown origin)
[11] = organism: Homo sapiens; assay: Selectivity for human GPR40 over mu opioid receptor (unknown origin)
[12] = organism: Homo sapiens; assay: Selectivity for human GPR40 over kappa opioid receptor (unknown origin)
[13] = organism: Homo sapiens; assay: Selectivity for human GPR40 over DAT (unknown origin)
[14] = organism: Homo sapiens; assay: Selectivity for human GPR40 over central GABAA receptor muscimol binding site (unknown origin)
[15] = organism: Homo sapiens; assay: Selectivity for human GPR40 over sigma-2 receptor (unknown origin)
[16] = organism: Homo sapiens; assay: Selectivity for human GPR40 over 5HT1A receptor (unknown origin)
[17] = organism: Homo sapiens; assay: Selectivity for human GPR40 over NET (unknown origin)
[18] = system: Rattus norvegicus; assay: Reduction in glucose excursion in ZDF rat at 0.1 mg/kg, po dosed 30 mins before glucose challenge by OGTT method; assay type: functional, organism-based; set-up: dose 0.1 mg/kg; how it was run: as §1
[19] = organism: Homo sapiens; assay: Selectivity for human GPR40 over dopamine D4.2 receptor (unknown origin)
[20] = organism: Homo sapiens; assay: Selectivity for human GPR40 over dopamine D1 receptor (unknown origin)
[21] = organism: Homo sapiens; assay: Selectivity for human GPR40 over calcium channel L-type benzothiazepine binding site (unknown origin)
[22] = organism: Homo sapiens; assay: Selectivity for human GPR40 over central imidazoline I2 receptor (unknown origin)
[23] = organism: Homo sapiens; assay: Selectivity for human GPR40 over dopamine D2S receptor (unknown origin)
[24] = organism: Homo sapiens; assay: Selectivity for human GPR40 over SERT (unknown origin)
[25] = organism: Homo sapiens; assay: Selectivity for human GPR40 over adenosine A2A receptor (unknown origin)
[26] = organism: Homo sapiens; assay: Selectivity for human GPR40 over central GABAA receptor flunitrazepam binding site (unknown origin)
[27] = organism: Homo sapiens; assay: Selectivity for human GPR40 over adrenergic beta2 receptor (unknown origin)
[28] = organism: Homo sapiens; assay: Selectivity for human GPR40 over GCR (unknown origin)
[29] = organism: Homo sapiens; assay: Selectivity for human GPR40 over adrenergic alpha1D receptor (unknown origin)
[30] = organism: Homo sapiens; assay: Selectivity for human GPR40 over rolipram binding receptor (unknown origin)
[31] = organism: Homo sapiens; assay: Selectivity for human GPR40 over calcium channel L-type dihydropyridine binding site (unknown origin)
[32] = organism: Homo sapiens; assay: Selectivity for human GPR40 over GPR103 (unknown origin)
[33] = organism: Homo sapiens; assay: Selectivity for human GPR40 over sodium channel site 2 (unknown origin)
[34] = organism: Homo sapiens; assay: Selectivity for human GPR40 over bradykinin B1 receptor (unknown origin)
[35] = organism: Homo sapiens; assay: Selectivity for human GPR40 over adenosine A1 receptor (unknown origin)
[36] = organism: Homo sapiens; assay: Selectivity for human GPR40 over neuropeptide YY2 receptor (unknown origin)
[37] = organism: Homo sapiens; assay: Selectivity for human GPR40 over PAF receptor (unknown origin)
[38] = organism: Homo sapiens; assay: Selectivity for human GPR40 over kainate receptor (unknown origin)
[39] = organism: Mus musculus; assay: Induction of glucose-stimulated insulin secretion in GPR40 knock out mouse pancreatic islets; assay type: functional
[40] = organism: Homo sapiens; assay: Selectivity for human GPR40 over KATP channel (unknown origin)
[41] = organism: Homo sapiens; assay: Selectivity for human GPR40 over muscarinic M1 receptor (unknown origin)
[42] = organism: Homo sapiens; assay: Selectivity for human GPR40 over ERalpha (unknown origin)
[43] = organism: Homo sapiens; assay: Selectivity for human GPR40 over nAchR (unknown origin)
[44] = organism: Homo sapiens; assay: Selectivity for human GPR40 over nAchR alpha1 bungarotoxin binding site (unknown origin)
[45] = organism: Homo sapiens; assay: Selectivity for human GPR40 over central GABAB1A receptor (unknown origin)
[46] = organism: Homo sapiens; assay: Selectivity for human GPR40 over EGF receptor (unknown origin)
[47] = organism: Homo sapiens; assay: Selectivity for human GPR40 over IL1 receptor (unknown origin)
[48] = system: Rattus norvegicus; assay: Reduction in glucose excursion in ZDF rat at 0.03 mg/kg, po dosed 30 mins before glucose challenge by OGTT method; assay type: functional, organism-based; set-up: dose 0.03 mg/kg; how it was run: as §1
[49] = organism: Homo sapiens; assay: Selectivity for human GPR40 over bradykinin B2 receptor (unknown origin)
[50] = organism: Homo sapiens; assay: Selectivity for human GPR40 over P2Y receptor (unknown origin)
[51] = organism: Homo sapiens; assay: Selectivity for human GPR40 over dopamine D3 receptor (unknown origin)
[52] = organism: Homo sapiens; assay: Selectivity for human GPR40 over thyroid receptor receptor (unknown origin)
[53] = organism: Homo sapiens; assay: Selectivity for human GPR40 over sigma-1 receptor (unknown origin)
[54] = organism: Homo sapiens; assay: Selectivity for human GPR40 over muscarinic M2 receptor (unknown origin)
[55] = organism: Homo sapiens; assay: Selectivity for human GPR40 over human ERG channel
[56] = organism: Homo sapiens; assay: Selectivity for human GPR40 over NMDA receptor phencyclidine binding site (unknown origin)
[57] = organism: Homo sapiens; assay: Selectivity for human GPR40 over P2X receptor (unknown origin)
[58] = organism: Homo sapiens; assay: Selectivity for human GPR40 over androgen receptor (unknown origin)
[59] = organism: Homo sapiens; assay: Selectivity for human GPR40 over MT1 receptor (unknown origin)
[60] = organism: Homo sapiens; assay: Selectivity for human GPR40 over histamine H2 receptor (unknown origin)
[61] = organism: Homo sapiens; assay: Selectivity for human GPR40 over histamine H3 receptor (unknown origin)
[62] = biological target: T1, Peroxisome proliferator-activated receptor gamma (Homo sapiens) (UniProt P37231); assay: Agonist activity at PPARgamma (unknown origin) up to 100 uM
T1 sequence (whole entry): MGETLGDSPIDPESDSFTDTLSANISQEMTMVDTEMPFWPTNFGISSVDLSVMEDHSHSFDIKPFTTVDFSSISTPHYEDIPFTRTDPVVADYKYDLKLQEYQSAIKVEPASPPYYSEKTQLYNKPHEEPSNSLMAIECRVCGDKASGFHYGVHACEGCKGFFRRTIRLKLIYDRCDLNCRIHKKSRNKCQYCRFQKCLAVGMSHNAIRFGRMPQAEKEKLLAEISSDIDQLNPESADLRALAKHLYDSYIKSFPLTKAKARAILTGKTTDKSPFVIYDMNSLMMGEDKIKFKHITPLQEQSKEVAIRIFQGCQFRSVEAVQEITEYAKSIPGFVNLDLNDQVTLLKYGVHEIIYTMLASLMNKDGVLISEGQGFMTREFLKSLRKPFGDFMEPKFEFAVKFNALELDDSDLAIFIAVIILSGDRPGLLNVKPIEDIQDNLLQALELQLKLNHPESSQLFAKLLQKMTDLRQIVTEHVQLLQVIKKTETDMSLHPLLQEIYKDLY

[63] = organism: Homo sapiens; assay: Selectivity for human GPR40 over 5HT3 receptor (unknown origin)
[64] = organism: Homo sapiens; assay: Selectivity for human GPR40 over adrenergic alpha1A receptor (unknown origin)
[65] = organism: Homo sapiens; assay: Selectivity for human GPR40 over delta opioid receptor (unknown origin)
[66] = organism: Homo sapiens; assay: Selectivity for human GPR40 over endothelin ETB receptor (unknown origin)
[67] = organism: Homo sapiens; assay: Selectivity for human GPR40 over neuropeptide YY1 receptor (unknown origin)
[68] = organism: Homo sapiens; assay: Selectivity for human GPR40 over EP4 receptor (unknown origin)
[69] = organism: Homo sapiens; assay: Selectivity for human GPR40 over endothelin ETA receptor (unknown origin)
[70] = organism: Homo sapiens; assay: Selectivity for human GPR40 over CysLT1 receptor (unknown origin)
[71] = organism: Homo sapiens; assay: Selectivity for human GPR40 over phorbol ester receptor (unknown origin)
[72] = organism: Homo sapiens; assay: Selectivity for human GPR40 over histamine H1 receptor (unknown origin)
[73] = organism: Mus musculus; assay: Induction of glucose-stimulated insulin secretion in wild type mouse pancreatic islets; assay type: functional
[74] = system: Rattus norvegicus; assay: Reduction in glucose excursion in ZDF rat at 10 mg/kg, po dosed 30 mins before glucose challenge by OGTT method; assay type: functional, organism-based; set-up: dose 10 mg/kg; how it was run: as §1
[75] = system: Rattus norvegicus; assay: Increase in plasma insulin level in ZDF rat at 10 mg/kg, po dosed 30 mins before glucose challenge by OGTT method; assay type: functional, organism-based; set-up: dose 10 mg/kg; how it was run: as §1
[76] = biological target: T1, Peroxisome proliferator-activated receptor gamma (Homo sapiens); assay: Agonist activity at PPARgamma (unknown origin) relative to rosiglitazone
[77] = biological target: T2, Peroxisome proliferator-activated receptor gamma (Homo sapiens, UniProt P37231); assay: Agonist activity at PPARgamma (unknown origin)
T2 sequence (P37231 whole entry): T1 sequence (whole entry)

Chain of Free fatty acid receptor 1 (O14842 whole entry): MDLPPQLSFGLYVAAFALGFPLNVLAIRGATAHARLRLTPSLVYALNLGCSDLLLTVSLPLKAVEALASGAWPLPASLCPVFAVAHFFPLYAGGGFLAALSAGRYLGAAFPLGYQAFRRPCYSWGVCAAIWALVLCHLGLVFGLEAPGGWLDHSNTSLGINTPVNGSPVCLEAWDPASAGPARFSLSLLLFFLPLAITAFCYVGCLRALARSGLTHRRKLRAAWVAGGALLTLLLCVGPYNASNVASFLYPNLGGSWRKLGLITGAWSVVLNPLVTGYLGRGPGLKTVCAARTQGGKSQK

CCO[C@@H](CC(=O)O)c1ccc(O[C@@H]2CCc3c2cccc3C(F)(F)F)cc1
Selectivity ratio [1]: > 100
Selectivity ratio [2]: > 100
Selectivity ratio [3]: > 100
EC50 [4]: 0.0037 µM
Selectivity ratio [5]: > 100
Activity [6]: Active
Selectivity ratio [7]: > 100
Selectivity ratio [8]: > 100
Selectivity ratio [9]: > 100
Selectivity ratio [10]: > 100
Selectivity ratio [11]: > 100
Selectivity ratio [12]: > 100
Selectivity ratio [13]: > 100
Selectivity ratio [14]: > 100
Selectivity ratio [15]: > 100
Selectivity ratio [16]: > 100
Selectivity ratio [17]: > 100
Activity [18]: Active
Selectivity ratio [19]: > 100
Selectivity ratio [20]: > 100
Selectivity ratio [21]: > 100
Selectivity ratio [22]: > 100
Selectivity ratio [23]: > 100
Selectivity ratio [24]: > 100
Selectivity ratio [25]: > 100
Selectivity ratio [26]: > 100
Selectivity ratio [27]: > 100
Selectivity ratio [28]: > 100
Selectivity ratio [29]: > 100
Selectivity ratio [30]: > 100
Selectivity ratio [31]: > 100
Selectivity ratio [32]: > 100
Selectivity ratio [33]: > 100
Selectivity ratio [34]: > 100
Selectivity ratio [35]: > 100
Selectivity ratio [36]: > 100
Selectivity ratio [37]: > 100
Selectivity ratio [38]: > 100
Activity [39]: inactive
Selectivity ratio [40]: > 100
Selectivity ratio [41]: > 100
Selectivity ratio [42]: > 100
Selectivity ratio [43]: > 100
Selectivity ratio [44]: > 100
Selectivity ratio [45]: > 100
Selectivity ratio [46]: > 100
Selectivity ratio [47]: > 100
Activity [48]: Active
Selectivity ratio [49]: > 100
Selectivity ratio [50]: > 100
Selectivity ratio [51]: > 100
Selectivity ratio [52]: > 100
Selectivity ratio [53]: > 100
Selectivity ratio [54]: > 100
Selectivity ratio [55]: > 100
Selectivity ratio [56]: > 100
Selectivity ratio [57]: > 100
Selectivity ratio [58]: > 100
Selectivity ratio [59]: > 100
Selectivity ratio [60]: > 100
Selectivity ratio [61]: > 100
Activity [62]: inactive
Selectivity ratio [63]: > 100
Selectivity ratio [64]: > 100
Selectivity ratio [65]: > 100
Selectivity ratio [66]: > 100
Selectivity ratio [67]: > 100
Selectivity ratio [68]: > 100
Selectivity ratio [69]: > 100
Selectivity ratio [70]: > 100
Selectivity ratio [71]: > 100
Selectivity ratio [72]: > 100
Activity [73]: Active

CCO[C@@H](CC(=O)O)c1ccc(O[C@@H]2CCc3ccccc32)cc1
EC50 [4]: 0.031 µM

CCO[C@@H](CC(=O)O)c1ccc(O[C@H]2CCc3c2cccc3C(F)(F)F)cc1
EC50 [4]: 0.019 µM

CCO[C@H](CC(=O)O)c1ccc(O[C@H]2CCc3c2cccc3C(F)(F)F)cc1
EC50 [4]: 2.6 µM

N[C@@H](CC(=O)N1CCn2c(nnc2C(F)(F)F)C1)Cc1cc(F)c(F)cc1F
Activity [74]: Active
Activity [75]: Active

CCO[C@@H](CC(=O)O)c1ccc(OCc2ccc(C(F)(F)F)cc2)cc1
EC50 [4]: 0.0053 µM
Emax [76]: 11.3%
EC50 [77]: 10.4 µM

CCO[C@@H](CC(=O)O)c1ccc(O[C@@H]2CCc3c(C)cccc32)cc1
EC50 [4]: 0.029 µM

CCO[C@H](CC(=O)O)c1ccc(O[C@@H]2CCc3c2cccc3C(F)(F)F)cc1
EC50 [4]: 0.33 µM

CCO[C@@H](CC(=O)O)c1ccc(O[C@@H]2CCc3c(Cl)cccc32)cc1
EC50 [4]: 0.005 µM

From ChEMBL document CHEMBL3425426, “Discovery of DS-1558: A Potent and Orally Bioavailable GPR40 Agonist” (ACS Med Chem Lett, 2015)
